Reference: paper PMC5855380 (Pharmacognosy Research, 2018)
≈ marks a conversion by molar mass, not a printed value.

Test system: HDFn cells
Assay: PrestoBlue cell viability assay, HDFn
Type: cell-based
Details: Homo sapiens, 96 h, read-out: IC50 (half maximal inhibitory concentration), HDFn
How it was run: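 HDFn cells grown in DMEM with 10% FBS and 1X antibiotic-antimycotic (37°C, 5% CO2); seeded at 1×10^4 viable cells/well and attached overnight. Test compound (DMSO stock, 0.1% final DMSO) added in two-fold dilutions, 50–0.39 µg/mL final, for 4 days. PrestoBlue 2 h; absorbance 570 nm normalized to 600 nm. Untreated, Zeocin and media-only background wells. Triplicates; IC50 from dose-response curves.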

Structure (SMILES)	IC50
CC1(C)CC[C@]2(C(=O)O)CC[C@]3(C)C(=CC[C@@H]4[C@@]5(C)CC[C@H](O)C(C)(C)[C@@H]5CC[C@]43C)[C@@H]2C1 [Compound 2, oleanolic acid]	29.5 µg/mL (≈ 64.6 µM)
CC(C)=CCC/C(C)=C/CC/C(C)=C/CC/C=C(\C)CC/C=C(\C)CCC=C(C)C [Compound 3, squalene]	0.1 µg/mL (≈ 0.243 µM)
